We go through one compound from ChEMBL document CHEMBL1671645, “Pharmacokinetics and absorption of posaconazole oral suspension under various gastric conditions in healthy volunteers” (Antimicrob Agents Chemother, 2009).

For orientation: Tmax means the time at which the peak concentration occurs. For orientation: CL/F means clearance divided by bioavailability, as obtained after extravascular dosing. By half-life is commonly meant how long it takes for the measured level to halve. In general, AUC refers to the area under the concentration-time curve, a measure of exposure. As a reminder, the Cmax is the highest concentration seen after dosing.

The nature of data set [1]: Tmax in fasted healthy human at 400 mg administered as single dose suspension 5 mins before consumption of high fat meal. Format: ADME, organism-based. To be noted: in vivo. The essentials: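 Single oral suspension dose in healthy volunteers while fasting, 5 min before, midway through (about 10 min into a 20-min meal), or 20 min after a high-fat meal (approx 50 g fat); four-way crossover, 7–10-day washout. Plasma 0–168 h by LC-MS/MS (LLOQ 5.00 ng/ml). t1/2 = ln(2)/K; Tmax median.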

The subject of data set [2] is Homo sapiens. Briefly: Apparent total body clearance in fasted healthy human at 200 mg QID, po administered as suspension for 7 days. The data set is classed as ADME, organism-based. The following applies: in vivo, 168 h. The essentials:
(§1)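 Twelve healthy subjects took oral suspension for 7 days as 400 mg BID or 200 mg QID, either fasting or with a Boost-type nutritional supplement, in a crossover with 14–21 day washouts. Nonfat snacks of 800 cal/day or less were allowed. Plasma was sampled 0–168 h after the day-7 morning dose only and analysed by LC-MS/MS. AUC is AUC_τ, normalized to dose.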

Data set [3] can be described thus: Half life in fasted healthy human at 400 mg administered as single dose suspension. The data set is classed as ADME, organism-based. The following applies: in vivo. The essentials:
(§2)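 Single oral suspension dose in fasting healthy volunteers, alone, with 12 oz ginger ale, after esomeprazole 40 mg once each morning days −2 to 1, or both; four-way crossover, 7–10-day washout. EDTA plasma 0–168 h. LC-MS/MS (LLOQ 5.00 ng/ml). t1/2 = ln(2)/K from terminal log-linear regression; Tmax median.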

In data set [4] the test system is Homo sapiens. Description: Toxicity in healthy human assessed as fatigue at 400 mg administered as single dose suspension coadministered with nutritional supplement. Format: organism-based. The following applies: in vivo. In short, it runs like this: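 Three-way randomized crossover in 13 healthy volunteers with a 7- to 10-day washout. Each period was one 400-mg oral posaconazole suspension dose with a nutritional supplement. Metoclopramide 10 mg was given orally three times daily on the day before and the day of dosing; loperamide was a single 4 mg. Safety was assessed from adverse events, tabulated by body system and severity per treatment.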

Data set [5] can be described thus: Tmax in healthy human at 400 mg administered as single dose suspension coadministered with nutritional supplement and 10 mg metoclopramide. Format: ADME, organism-based. The following applies: in vivo. In short, it runs like this:
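Single oral suspension dose with nutritional supplement, alone or with metoclopramide 10 mg orally three times daily on the day before and the day of dosing; three-way crossover, 7–10-day washout. EDTA plasma predose to 168 h, LC-MS/MS (LLOQ 5.00 ng/ml). t1/2 = ln(2)/K from terminal slope; Tmax median.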

Data set [6] relates to Homo sapiens. Description: Toxicity in healthy human assessed as asthenia at 400 mg BID, po administered as suspension for 7 days. The data set is classed as organism-based. The following applies: in vivo, 168 h. The essentials: (§3)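 Healthy volunteers monitored for adverse events, vital signs, clinical laboratory values and 12-lead ECG. Adverse events tabulated by body system or organ class and severity and summarized by treatment across the crossover regimens.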

Data set [7] is described as follows: Half life in fasted healthy human at 200 mg QID, po administered as suspension for 7 days. The data set is classed as ADME, organism-based. The following applies: in vivo. In short, it runs like this: (§4)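 Healthy volunteers given oral suspension (40 mg/ml) for 7 days, fasted or with nutritional supplement (Boost); four-way crossover, 14–21-day washout, nonfat snacks ≤800 cal/day allowed. On day 7 only the morning dose was given; plasma sampled predose to 168 h after it. LC-MS/MS (LLOQ 5.00 ng/ml). t1/2 = ln(2)/K from log-linear terminal slope; Tmax as median.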

Data set [8] in a line: AUC in fasted healthy human at 400 mg administered as single dose suspension 5 mins before consumption of high fat meal. Format: ADME, organism-based. To be noted: plasma. In short, it runs like this: (§5)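 In a crossover of 12 healthy subjects, each took a single 400 mg oral suspension dose 5 min before, midway through (about 10 min into a 20-min meal), or 20 min after a high-fat meal of about 50 g fat. Plasma was drawn 0–168 h and measured by LC-MS/MS. Parameters are noncompartmental, with AUC to the last measurable time.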

The subject of data set [9] is Homo sapiens. Description: Toxicity in healthy human assessed as headache at 200 mg QID, po administered as suspension for 7 days. The data set is classed as organism-based. To be noted: in vivo, 168 h. The essentials:
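Healthy volunteers (n = 12) took oral posaconazole suspension (40 mg/ml) for 7 days in a four-way randomized crossover with a 14- to 21-day washout. Subjects stayed fasted throughout, with nonfat snacks up to 800 cal/day allowed. Where given, Boost was taken with each dose. Safety covered adverse events, vital signs, clinical labs and 12-lead ECG, with AEs tabulated by body system and severity per treatment.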

Data set [10] deals with Homo sapiens. Briefly: AUC in fasted healthy human at 200 mg QID, po administered as suspension for 7 days. Format: ADME, organism-based, Plasma. The following applies: in vivo, 168 h. In short, it runs like this: as §1
Data set [11] in a line: Tmax in fasted healthy human at 400 mg administered as single dose suspension. The data set is classed as ADME, organism-based. The following applies: in vivo. The essentials:
as §2

A short description of data set [12]: Half life in fasted healthy human at 400 mg administered as single dose suspension coadministered with acidic carbonated beverage and proton pump inhibitor. Format: ADME, organism-based. To be noted: in vivo. In short, it runs like this:
as §2

The nature of data set [13]: Apparent volume of distribution in fasted healthy human at 400 mg administered as single dose suspension after consumption of high fat meal. Format: ADME, organism-based. To be noted: in vivo, read-out: Vc/F. In short, it runs like this: as §5
Data set [14] is described as follows: Cmax in healthy human plasma at 400 mg administered as single dose suspension coadministered with nutritional supplement and 4 mg loperamide as two 2 mg tablets. The following applies: po. Format: ADME, organism-based. Also noted: dose 400 mg. In short, it runs like this:
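Oral suspension (40 mg/ml) single dose with nutritional supplement plus loperamide 4 mg single dose, healthy volunteers, three-way crossover with 7–10-day washout. EDTA plasma drawn predose and 1–168 h postdose. LC-MS/MS assay (LLOQ 5.00 ng/ml). Noncompartmental parameters; Tmax reported as median (range).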

A short description of data set [15]: Apparent total body clearance in fasted healthy human at 400 mg administered as single dose suspension after 20 mins after consumption of high fat meal. Format: ADME, organism-based. To be noted: in vivo. The essentials:
as §5

The nature of data set [16]: Cmax in fasted healthy human plasma at 400 mg administered as single dose suspension coadministered with proton pump inhibitor. The data set is classed as ADME, organism-based. On the set-up: dose 400 mg. In short, it runs like this:
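This was a four-way crossover in 12 healthy subjects with 7–10 day washouts. Each took one fasting 400 mg oral suspension dose, with 12 oz ginger ale and/or esomeprazole 40 mg once each morning on days −2 to 1, with dosing on day 1. Plasma was sampled 0–168 h and measured by LC-MS/MS (LLOQ 5.00 ng/ml). Analysis was noncompartmental, with CL/F = dose/AUC_I and V/F = (CL/F)/K.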

The nature of data set [17]: AUC in fasted healthy human at 400 mg administered as single dose suspension after 20 mins after consumption of high fat meal. The data set is classed as ADME, organism-based. Also noted: dose 400 mg. To be noted: plasma. The essentials: as §5
A short description of data set [18]: Apparent volume of distribution in healthy human at 400 mg administered as single dose suspension coadministered with nutritional supplement. Format: ADME, organism-based. The following applies: in vivo. In short, it runs like this:
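A three-way crossover in 13 healthy subjects gave one 400 mg oral suspension dose with a nutritional supplement, either alone, with metoclopramide 10 mg orally three times daily on the day before and the day of dosing, or with a single 4 mg dose of loperamide. Plasma was taken 0–168 h for LC-MS/MS. Analysis was noncompartmental.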

For data set [19], the system named is Homo sapiens. Description: Toxicity in healthy human assessed as adverse events at 400 mg administered as single dose suspension coadministered with nutritional supplement and 4 mg loperamide as two 2 mg tablets. To be noted: in vivo. Format: organism-based. In short, it runs like this: as §3
Data set [20] is described as follows: Tmax in healthy human at 400 mg BID, po administered as suspension for 7 days coadministered with nutritional supplement. Format: ADME, organism-based. To be noted: in vivo. The essentials:
as §4

In data set [21] the test system is Homo sapiens. Briefly: AUC in healthy human at 400 mg BID, po administered as suspension for 7 days coadministered with nutritional supplement. To be noted: in vivo, 168 h. The data set is classed as ADME, organism-based, Plasma. The essentials: as §1
A short description of data set [22]: Apparent total body clearance in fasted healthy human at 400 mg administered as single dose suspension 5 mins before consumption of high fat meal. Format: ADME, organism-based. To be noted: in vivo. The essentials: as §5
Data set [23] is described as follows: Apparent volume of distribution in fasted healthy human at 400 mg administered as single dose suspension. The data set is classed as ADME, organism-based. The following applies: in vivo, read-out: Vc/F.
A short description of data set [24]: Half life in fasted healthy human at 400 mg administered as single dose suspension coadministered with proton pump inhibitor. The data set is classed as ADME, organism-based. To be noted: in vivo. The essentials: as §2

`CC[C@@H]([C@H](C)O)n1ncn(-c2ccc(N3CCN(c4ccc(OC[C@@H]5CO[C@@](Cn6cncn6)(c6ccc(F)cc6F)C5)cc4)CC3)cc2)c1=O` [POSACONAZOLE]: the Tmax amounted to 7 h in data set [1], 5 h in data set [5], 5 h in data set [11] and 6 h in data set [20]. Also, the CL/F in the data set with Homo sapiens [2] was 21.2 L/h; in [15], 395 mL/min; in [22], 957 mL/min. The half-life in data set [3] was 24.5 h; in data set [7], 34.7 h; in [12], 27.8 h; in data set [24], 25.7 h. Moreover, the Activity in the data set on Homo sapiens [4] was 15%; with Homo sapiens [6], 25%; in the data set on Homo sapiens [9] it was 25%; in the data set on Homo sapiens [19] it was 38%. The AUC at 5 min in data set [8] was 10000 ng·h/mL. The AUC in the data set on Homo sapiens [10] is 132000 ng·h/mL; in the data set on Homo sapiens [21], 80600 ng·h/mL. The Vd/F was found to be 757 L in [13], 1660 L in [18] and 3330 L in data set [23]. Moreover, the values for the Cmax in data set [14] and in data set [16] were 294 ng/mL and 76.7 ng/mL, respectively. Also, in [17], the AUC at 20 min turned out to be 21000 ng·h/mL.
